Calls of active or inactive are those of the source. No cut-off for these calls is given here.
Columns and labels:
[1] = Toxicity in […] mouse assessed as mortality at cumulative dose of 100 mg/kg, ip measured after 48 hrs; format: organism-based; set-up: dose 100 mg/kg, route intraperitoneal; conditions: in vivo, read-out: Activity
Outline: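 Uninfected 8–10-week-old female and male Swiss Webster and C3H/He (H-2k) mice injected i.p. on day 1 every 2 h with escalating doses: 5, 15, 30, 50 and 100 mg/kg (cumulative 20, 50, 100, 200 mg/kg). Toxic and subtoxic signs inspected on days 2–3 per OECD guidelines; tolerated dose set at 48 h.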

[2] = test system: Trypanosoma cruzi; assay: Antitrypanosomal activity against Trypanosoma cruzi Y infected in Swiss-Webster mouse assessed as decrease in parasite-induced weight loss at 100 mg/kg/day, po administered 5 days post-infection for 10 consecutive days measured on day 120; format: functional, organism-based
Outline: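 Body weight of infected, treated mice followed from 0 to 120 dpi.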

[3] = test system: Trypanosoma cruzi; assay: Antitrypanosomal activity against Trypanosoma cruzi Y bloodstream forms infected in Swiss mouse cardiomyocytes assessed as parasite crista dilation at 10 ug/ml after 24 hrs by transmission electron microscopy; format: functional, organism-based
[4] = test system: Trypanosoma cruzi; assay: Antitrypanosomal activity against Trypanosoma cruzi Y bloodstream forms infected in Swiss-Webster mouse assessed as decrease in parasite load at 25 mg/kg/day, ip administered 8 days postinfection measured on day 2; format: functional; set-up: scale not given: the % may be the effect or the level left; conditions: route intraperitoneal
Outline: (§1)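 Male Swiss mice infected i.p. with 10^4 Y strain bloodstream forms. Given 0.2 ml i.p. at 5 and 8 dpi, or daily for 10 days from 5 dpi; reference drug given by gavage. Parasitemia measured by the Pizzi-Brener method, cumulative mortality checked daily to 120 dpi, n ≥ 6 per group.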

[5] = test system: Trypanosoma cruzi; assay: Antitrypanosomal activity against Trypanosoma cruzi Y bloodstream forms infected in Swiss-Webster mouse assessed as survival of mouse at 50 mg/kg/day, ip administered 8 days postinfection measured on day 120; format: functional, organism-based; outline: as §1

**Q.** Which results are given for `CC(C)Oc1cc(NC(=N)c2ccccn2)ccc1-c1ccc(-c2ccc(NC(=N)c3ccccn3)cc2OC(C)C)o1`?
**A.** mortality at 48 h [1]: 80%; Activity [2]: inactive; Activity [3]: Active; Activity [4]: 78%; Activity [5]: Active

From ChEMBL document CHEMBL1649306, “Arylimidamide DB766, a potential chemotherapeutic candidate for Chagas' disease treatment” (Antimicrob Agents Chemother, 2010)
